Test results from ChEMBL document CHEMBL4725261, “Design, synthesis and evaluation of carbamate-linked uridyl-based inhibitors of human ST6Gal I” (Bioorg Med Chem, 2020).

Assays:
[1] = molecular target: T1, Beta-galactoside alpha-2,6-sialyltransferase 1 (Rattus norvegicus, UniProt P13721); assay: Inhibition of rat liver ST6Gal-1 using […] measured up to 20 mins by HPLC analysis
T1 sequence (P13721 whole entry): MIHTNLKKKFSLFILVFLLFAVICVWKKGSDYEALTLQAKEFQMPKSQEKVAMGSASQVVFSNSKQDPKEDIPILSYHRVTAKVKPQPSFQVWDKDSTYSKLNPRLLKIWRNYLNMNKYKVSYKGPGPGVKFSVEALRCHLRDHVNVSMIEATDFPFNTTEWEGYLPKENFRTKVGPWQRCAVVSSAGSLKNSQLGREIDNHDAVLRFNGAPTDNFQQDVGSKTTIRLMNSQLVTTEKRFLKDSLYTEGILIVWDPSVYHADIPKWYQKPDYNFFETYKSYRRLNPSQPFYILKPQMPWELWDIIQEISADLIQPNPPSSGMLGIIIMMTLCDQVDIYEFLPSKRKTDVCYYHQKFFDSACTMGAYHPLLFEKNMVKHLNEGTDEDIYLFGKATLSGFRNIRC

[2] = molecular target: T1, Beta-galactoside alpha-2,6-sialyltransferase 1; assay: Inhibition of rat liver ST6Gal-1 by HPLC-based assay
[3] = molecular target: T2, Beta-galactoside alpha-2,6-sialyltransferase 1 (Homo sapiens, UniProt P15907); assay: Displacement of fluorescent probe from human ST6Gal-1 by fluorescence polarization assay
T2 sequence (P15907 whole entry): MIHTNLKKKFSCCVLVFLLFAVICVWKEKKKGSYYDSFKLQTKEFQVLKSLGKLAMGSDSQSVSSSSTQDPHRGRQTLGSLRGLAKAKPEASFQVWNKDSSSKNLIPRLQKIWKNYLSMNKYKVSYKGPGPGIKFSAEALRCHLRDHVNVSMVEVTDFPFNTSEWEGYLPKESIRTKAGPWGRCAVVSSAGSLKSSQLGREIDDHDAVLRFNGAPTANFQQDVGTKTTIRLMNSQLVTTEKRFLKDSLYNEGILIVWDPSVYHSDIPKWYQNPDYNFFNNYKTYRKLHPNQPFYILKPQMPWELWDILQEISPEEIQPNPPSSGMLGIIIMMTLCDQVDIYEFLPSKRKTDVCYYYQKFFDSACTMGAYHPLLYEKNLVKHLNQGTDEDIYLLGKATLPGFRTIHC

[4] = system: MIA PaCa-2; assay: Cytotoxicity against human MIA PaCa-2 cells assessed as reduction in cell viability at 200 uM after 24 to 48 hrs by MTS assay; assay type: cell-based; conditions: mia paca-2, 200 µM, time 24-48 hrs
[5] = molecular target: T2, Beta-galactoside alpha-2,6-sialyltransferase 1; assay: Inhibition of recombinant human N-terminal 6His-tagged ST6Gal-1 (Glu44 to Cys406 residues)
How it was run: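 Recombinant human ST6Gal I activity was measured in a luminescence microplate assay, and inhibition was expressed as Ki.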

Row | Compound | Activity [4] | Ki [5] | also measured
1 | Nc1ccn([C@@H]2O[C@H](COP(=O)(O)O[C@@H](c3cccc(Oc4ccccc4)c3)P(=O)(O)O)[C@@H](O)[C@H]2O)c(=O)n1 | – | – | Ki [1]: 0.07 µM
2 | CC(=O)N[C@H]1[C@@H](Oc2ccccc2)OC([C@@H](OP(=O)(O)OC[C@H]2O[C@@H](n3ccc(N)nc3=O)[C@H](O)[C@@H]2O)P(=O)(O)O)=C[C@@H]1O | – | – | Ki [2]: 0.029 µM
3 | Nc1ccn([C@@H]2O[C@H](COP(=O)(O)O[C@@H](c3cccc(NC(=O)c4ccc(C(=O)O)c(-c5c6ccc(=O)cc-6oc6cc(O)ccc56)c4)c3)P(=O)(O)O)[C@@H](O)[C@H]2O)c(=O)n1 | – | – | Kd [3]: 0.022 µM
4 | Nc1ccn([C@@H]2O[C@H](COP(=O)(O)O[C@H](c3cccc(NC(=O)c4ccc(C(=O)O)c(-c5c6ccc(=O)cc-6oc6cc(O)ccc56)c4)c3)P(=O)(O)O)[C@@H](O)[C@H]2O)c(=O)n1 | – | – | Kd [3]: 0.009 µM
5 | O=C(NC[C@H]1O[C@@H](n2ccc(=O)[nH]c2=O)[C@H](O)[C@@H]1O)OC(c1cccc(Oc2ccccc2)c1)P(=O)([O-])[O-].[Na+].[Na+] (stereo in doubt; 28a-(s)) | Non-Toxic | – | –
6 | O=C(NC[C@H]1O[C@@H](n2ccc(=O)[nH]c2=O)[C@H](O)[C@@H]1O)OC(c1ccc(F)c(Oc2ccccc2)c1)P(=O)([O-])[O-].[Na+].[Na+] (stereo in doubt; 28b-(s)) | Non-Toxic | – | –
7 | O=C(NC[C@H]1O[C@@H](n2ccc(=O)[nH]c2=O)[C@H](O)[C@@H]1O)OC(c1ccc(F)cc1)P(=O)(O)O (stereo in doubt; 28c-(l)) | – | 1.1 µM | –
8 | O=C(NC[C@H]1O[C@@H](n2ccc(=O)[nH]c2=O)[C@H](O)[C@@H]1O)OC(c1ccc(F)cc1)P(=O)([O-])[O-].[Na+].[Na+] (stereo in doubt; 28c-(s)) | Non-Toxic | 306 µM | –
9 | O=C(NC[C@H]1O[C@@H](n2ccc(=O)[nH]c2=O)[C@H](O)[C@@H]1O)OC(c1cccc(F)c1)P(=O)([O-])[O-].[Na+].[Na+] (stereo in doubt; 28d-(s)) | Non-Toxic | 19.2 µM | –
10 | CCCOc1cccc(C(OC(=O)NC[C@H]2O[C@@H](n3ccc(=O)[nH]c3=O)[C@H](O)[C@@H]2O)P(=O)(O)O)c1 (stereo in doubt; 28e-(l)) | – | 20.3 µM | –
11 | CCCOc1cccc(C(OC(=O)NC[C@H]2O[C@@H](n3ccc(=O)[nH]c3=O)[C@H](O)[C@@H]2O)P(=O)([O-])[O-])c1.[Na+].[Na+] (stereo in doubt; 28e-(s)) | Non-Toxic | – | –
12 | COc1cccc(C(OC(=O)NC[C@H]2O[C@@H](n3ccc(=O)[nH]c3=O)[C@H](O)[C@@H]2O)P(=O)([O-])[O-])c1.[Na+].[Na+] (stereo in doubt; 28f-(s)) | Non-Toxic | – | –
13 | COc1ccc(C(OC(=O)NC[C@H]2O[C@@H](n3ccc(=O)[nH]c3=O)[C@H](O)[C@@H]2O)P(=O)([O-])[O-])cc1.[Na+].[Na+] (stereo in doubt; 28g-(s)) | Non-Toxic | – | –
14 | COc1ccc(C(OC(=O)NC[C@H]2O[C@@H](n3ccc(=O)[nH]c3=O)[C@H](O)[C@@H]2O)P(=O)([O-])[O-])cc1OC1CCCC1.[Na+].[Na+] (stereo in doubt; 28h-(s)) | Non-Toxic | – | –
15 | O=C(NC[C@H]1O[C@@H](n2ccc(=O)[nH]c2=O)[C@H](O)[C@@H]1O)OC(c1ccc(OC2CCCC2)cc1)P(=O)(O)O (stereo in doubt; 28i-(l)) | – | 11.5 µM | –
16 | O=C(NC[C@H]1O[C@@H](n2ccc(=O)[nH]c2=O)[C@H](O)[C@@H]1O)OC(c1ccc(OC2CCCC2)cc1)P(=O)([O-])[O-].[Na+].[Na+] (stereo in doubt; 28i-(s)) | Non-Toxic | 55.5 µM | –
17 | O=C(NC[C@H]1O[C@@H](n2ccc(=O)[nH]c2=O)[C@H](O)[C@@H]1O)OC(c1ccccc1)P(=O)([O-])[O-].[Na+].[Na+] (stereo in doubt; 28j-(s)) | Non-Toxic | – | –
18 | O=C(NC[C@H]1O[C@@H](n2ccc(=O)[nH]c2=O)[C@H](O)[C@@H]1O)OC(c1cc2ccccc2s1)P(=O)([O-])[O-].[Na+].[Na+] (stereo in doubt; 28k-(s)) | Non-Toxic | 8.5 µM | –
19 | O=C(NC[C@H]1O[C@@H](n2ccc(=O)[nH]c2=O)[C@H](O)[C@@H]1O)OC(c1csc2ccccc12)P(=O)([O-])[O-].[Na+].[Na+] (stereo in doubt; 28l-(s)) | Non-Toxic | – | –
20 | Nc1ccn([C@@H]2O[C@H](CNC(=O)OC(c3cccc(Oc4ccccc4)c3)P(=O)([O-])[O-])[C@@H](O)[C@H]2O)c(=O)n1.[Na+].[Na+] (stereo in doubt; 30-(s)) | Non-Toxic | – | –
